The target of the assay is Voltage-dependent L-type calcium channel subunit alpha-1C (Oryctolagus cuniculus, UniProt P15381). The experiment in a line: Antagonist activity at rabbit CaV1.2alpha1C transfected in HEK293 cells by FLIPR assay. The method, boiled down:
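HEK293 cells stably transfected with rabbit CaV1.2α1C cDNA, plated at 4 × 10⁴ cells/well and cultured 4 days in DMEM with 10% FBS. Calcium influx is read on a FLIPR Tetra with a Fluo-8 no-wash calcium dye.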
Sequence of Voltage-dependent L-type calcium channel subunit alpha-1C (P15381 whole entry): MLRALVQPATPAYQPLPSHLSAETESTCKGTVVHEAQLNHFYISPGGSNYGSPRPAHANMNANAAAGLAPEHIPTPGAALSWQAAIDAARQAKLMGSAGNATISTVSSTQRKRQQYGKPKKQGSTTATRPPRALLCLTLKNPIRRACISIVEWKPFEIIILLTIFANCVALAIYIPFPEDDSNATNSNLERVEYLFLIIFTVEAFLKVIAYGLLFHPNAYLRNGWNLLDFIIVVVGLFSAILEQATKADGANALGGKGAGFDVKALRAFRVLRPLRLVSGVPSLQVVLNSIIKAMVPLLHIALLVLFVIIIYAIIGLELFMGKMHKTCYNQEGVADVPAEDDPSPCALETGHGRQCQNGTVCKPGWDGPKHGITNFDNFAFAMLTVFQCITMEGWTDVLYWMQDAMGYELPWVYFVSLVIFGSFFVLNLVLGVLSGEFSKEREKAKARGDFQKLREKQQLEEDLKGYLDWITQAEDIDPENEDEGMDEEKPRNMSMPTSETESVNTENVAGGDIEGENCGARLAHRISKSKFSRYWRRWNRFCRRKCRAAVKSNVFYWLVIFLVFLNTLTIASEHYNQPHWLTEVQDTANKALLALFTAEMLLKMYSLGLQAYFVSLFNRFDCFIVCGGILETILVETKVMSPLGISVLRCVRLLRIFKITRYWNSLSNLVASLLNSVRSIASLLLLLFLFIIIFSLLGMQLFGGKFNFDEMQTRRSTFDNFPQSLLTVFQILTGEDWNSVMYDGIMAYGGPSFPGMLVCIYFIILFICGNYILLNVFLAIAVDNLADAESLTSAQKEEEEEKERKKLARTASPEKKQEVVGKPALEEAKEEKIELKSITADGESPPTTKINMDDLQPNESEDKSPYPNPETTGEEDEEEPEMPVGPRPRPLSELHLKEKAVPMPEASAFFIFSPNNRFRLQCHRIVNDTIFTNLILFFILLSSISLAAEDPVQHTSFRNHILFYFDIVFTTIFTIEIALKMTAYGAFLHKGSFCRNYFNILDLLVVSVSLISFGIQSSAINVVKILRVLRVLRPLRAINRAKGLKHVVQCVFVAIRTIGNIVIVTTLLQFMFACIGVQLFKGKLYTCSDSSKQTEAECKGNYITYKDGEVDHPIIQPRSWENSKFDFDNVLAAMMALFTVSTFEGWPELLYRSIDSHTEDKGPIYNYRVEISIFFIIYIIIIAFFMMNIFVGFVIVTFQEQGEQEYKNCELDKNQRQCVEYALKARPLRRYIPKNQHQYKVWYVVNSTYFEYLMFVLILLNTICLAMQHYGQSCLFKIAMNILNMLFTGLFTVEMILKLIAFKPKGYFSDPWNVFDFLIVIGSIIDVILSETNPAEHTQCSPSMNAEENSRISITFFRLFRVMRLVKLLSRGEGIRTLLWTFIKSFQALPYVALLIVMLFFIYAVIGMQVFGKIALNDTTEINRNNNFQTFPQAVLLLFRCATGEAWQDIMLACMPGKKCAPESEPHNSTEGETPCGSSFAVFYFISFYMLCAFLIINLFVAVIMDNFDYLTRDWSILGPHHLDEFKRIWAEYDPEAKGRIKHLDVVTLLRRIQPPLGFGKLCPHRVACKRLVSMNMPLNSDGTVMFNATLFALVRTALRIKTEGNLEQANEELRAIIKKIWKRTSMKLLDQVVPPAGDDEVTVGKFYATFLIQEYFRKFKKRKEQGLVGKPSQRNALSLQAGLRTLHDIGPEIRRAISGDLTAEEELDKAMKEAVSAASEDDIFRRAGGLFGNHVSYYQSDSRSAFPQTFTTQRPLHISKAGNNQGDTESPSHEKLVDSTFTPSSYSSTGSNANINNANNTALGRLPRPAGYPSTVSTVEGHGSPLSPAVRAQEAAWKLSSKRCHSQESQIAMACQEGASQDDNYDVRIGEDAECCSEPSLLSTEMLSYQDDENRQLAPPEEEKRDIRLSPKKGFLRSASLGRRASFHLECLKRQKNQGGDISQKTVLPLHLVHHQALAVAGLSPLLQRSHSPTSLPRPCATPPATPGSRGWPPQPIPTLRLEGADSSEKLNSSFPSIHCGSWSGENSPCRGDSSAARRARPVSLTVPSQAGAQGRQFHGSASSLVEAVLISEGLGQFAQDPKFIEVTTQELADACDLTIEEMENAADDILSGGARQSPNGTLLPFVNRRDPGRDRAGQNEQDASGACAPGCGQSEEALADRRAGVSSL
For orientation: IC50 means the concentration that gives 50% inhibition. `O=c1cc(O)n(CCc2cccc(C(F)(F)F)c2)c(=O)n1[C@@H]1C[C@@H]2CC[C@H]1C2`: the IC50 turned out to be 100 µM. As to `O=c1cc(O)n(CCc2cccc(C(F)(F)F)c2)c(=O)n1[C@H]1C[C@H]2CC[C@@H]1C2`, the IC50 is greater than 100 µM. The result for `CC(Cn1c(O)cc(=O)n(C2CC3CCC2C3)c1=O)c1cccc(Cl)c1` (stereo not given) reads 5.1 µM; that for `CC(C)(Cn1c(O)cc(=O)n(C2CCCC2)c1=O)c1cccc(Cl)c1`, 12.6 µM; that for `O=c1cc(O)n(CC2(c3ccc(Cl)cc3)CC2)c(=O)n1C1CCCC1`, greater than 100 µM. In the case of `COC(=O)[C@H](Cc1ccccc1)n1c(O)cc(=O)n(C2CCCC2)c1=O` it was greater than 100 µM; in that of `O=c1cc(O)n(CCC(c2ccccc2)c2ccccc2)c(=O)n1C1CCCC1`, 4.7 µM. Turning to `O=c1cc(O)n(-c2cccc(C(F)(F)F)c2)c(=O)n1C1CCCC1`, the IC50 is greater than 100 µM. The result for `C[C@H](c1cccc2ccccc12)n1c(O)cc(=O)n(CCc2cccc(Cl)c2)c1=O` reads 10 µM. The result for `CCOC(=O)[C@@H]1CCC[C@@H]1n1c(=O)cc(O)n(CCc2cccc(Cl)c2)c1=O` reads 12.6 µM. Take `O=c1cc(O)n(CCc2cccc(Cl)c2)c(=O)n1[C@H]1CCC[C@@H]1O`: the IC50 is greater than 100 µM.

As to `O=C(O)[C@H]1CC[C@@H](n2c(=O)cc(O)n(CCc3cccc(Cl)c3)c2=O)C1`, the IC50 was greater than 100 µM. In the case of `C[C@H]1[C@H](n2c(=O)cc(O)n(CCc3ccc(Cl)cc3)c2=O)C[C@@H]2C[C@H]1C2(C)C` it was greater than 100 µM; in that of `CC1(C)[C@@H]2CC[C@H](Cn3c(=O)cc(O)n(CCc4ccc(Cl)cc4)c3=O)[C@H]1C2`, greater than 100 µM. In the case of `CC1(C)[C@@H]2CC[C@@]1(C)[C@@H](n1c(=O)cc(O)n(CCc3ccc(Cl)cc3)c1=O)C2` it was greater than 100 µM; in that of `O=c1cc(O)n(CCc2ccc(Cl)cc2)c(=O)n1[C@H]1C[C@H]2CC[C@@H]1C2`, 100 µM.

As to `O=c1cc(O)n(CCc2ccc(Cl)cc2)c(=O)n1C[C@H]1CCCO1`, the IC50 is greater than 100 µM. Regarding `C[C@H](C1CCCCC1)n1c(=O)cc(O)n(CCc2ccc(Cl)cc2)c1=O`, the half-maximal inhibitory concentration (IC50) is greater than 100 µM. The result for `C[C@@H]1[C@@H](n2c(=O)cc(O)n(CCc3cccc(Cl)c3)c2=O)C[C@H]2C[C@@H]1C2(C)C` reads greater than 100 µM. Turning to `C[C@H]1[C@H](n2c(=O)cc(O)n(CCc3cccc(Cl)c3)c2=O)C[C@@H]2C[C@H]1C2(C)C`, the IC50 was greater than 100 µM. In the case of `CC1(C)[C@@H]2CC[C@@]1(C)[C@@H](n1c(=O)cc(O)n(CCc3cccc(Cl)c3)c1=O)C2` it was greater than 100 µM; in that of `O=c1cc(O)n(CCc2cccc(Cl)c2)c(=O)n1[C@@H]1C[C@@H]2CC[C@H]1C2`, greater than 100 µM; in that of `O=c1cc(O)n(CCc2cccc(Cl)c2)c(=O)n1[C@H]1C[C@H]2CC[C@@H]1C2`, greater than 100 µM. Consider `C[C@H](C1CCCCC1)n1c(=O)cc(O)n(CCc2cccc(Cl)c2)c1=O`, for which the IC50 is greater than 100 µM. In the case of `C[C@@H](C1CCCCC1)n1c(=O)cc(O)n(CCc2cccc(Cl)c2)c1=O` it was greater than 100 µM. Turning to `CC1(C)CCC[C@H]1n1c(=O)cc(O)n(CCc2cccc(Cl)c2)c1=O`, the IC50 came to 4.7 µM. The result for `O=c1cc(O)n(CCc2cccc(Cl)c2)c(=O)n1C1CCCC1` reads greater than 100 µM. In the case of `C[C@@H](C1CCCCC1)n1c(=O)cc(O)n(CCc2ccc(Cl)cc2)c1=O` it was greater than 100 µM; in that of `C[C@H]1CCC[C@H]1n1c(=O)cc(O)n(CCc2ccc(Cl)cc2)c1=O`, 10 µM. In the case of `C[C@@H]1CCC[C@@H]1n1c(=O)cc(O)n(CCc2ccc(Cl)cc2)c1=O` it was 5.1 µM.

(Values after BindingDB's records for doi:10.1021/jm4005048 (Northwestern University, 2013).)
